In series [1] the test system is HCT-116. The experiment in a line: Induction of apoptosis in human HCT116 cells assessed as early apoptotic cells at 5 uM after 72 hrs by Annexin V-FITC/propidium iodide staining-based flow cytometric analysis (reference value: 7.82%). Type of series: functional. Summed up:
(§1)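 HCT116 cells seeded at 5×10^5 cells/mL in six-well plates, treated at 5 μM for 72 h alongside vehicle. Cells trypsinized, washed twice in cold PBS, and resuspended in 1× binding buffer. Stained with annexin V-FITC 15 min at room temperature, then PI 15 min in dark, then flow cytometry.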

The target of series [2] is T1, Nicotinamide phosphoribosyltransferase (Homo sapiens, UniProt P43490). As to the kind of experiment: Inhibition of human recombinant NAMPT using NAM as substrate preincubated for 5 mins followed by substrate addition measured after 15 mins by fluorescence assay.
Target sequence in this assay (P43490 whole entry, the tested form may be a part): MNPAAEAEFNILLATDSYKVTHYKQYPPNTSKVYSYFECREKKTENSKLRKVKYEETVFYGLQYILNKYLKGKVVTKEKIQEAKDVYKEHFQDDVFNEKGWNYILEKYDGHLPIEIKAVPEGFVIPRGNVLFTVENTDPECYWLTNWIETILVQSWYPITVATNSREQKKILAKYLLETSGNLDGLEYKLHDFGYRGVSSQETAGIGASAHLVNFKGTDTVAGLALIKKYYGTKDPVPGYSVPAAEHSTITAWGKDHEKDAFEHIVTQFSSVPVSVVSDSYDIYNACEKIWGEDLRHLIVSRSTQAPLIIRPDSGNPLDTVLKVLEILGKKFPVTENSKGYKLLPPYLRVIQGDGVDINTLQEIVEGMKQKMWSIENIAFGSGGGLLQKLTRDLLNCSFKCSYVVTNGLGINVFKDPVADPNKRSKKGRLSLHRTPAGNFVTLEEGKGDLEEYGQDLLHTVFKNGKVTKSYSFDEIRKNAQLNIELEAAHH
The target in series [3] is T2, Histone deacetylase 1 (Homo sapiens, UniProt Q13547). As to the kind of experiment: Inhibition of human recombinant HDAC1 (1 to 482 residues) expressed in Baculovirus using Ac-Leu-Gly-Lys(Ac)-AMC as substrate preincubated for 5 mins followed by substrate addition measured after 30 mins by fluorescence assay.
T2 sequence (Q13547 whole entry, the tested form may be a part): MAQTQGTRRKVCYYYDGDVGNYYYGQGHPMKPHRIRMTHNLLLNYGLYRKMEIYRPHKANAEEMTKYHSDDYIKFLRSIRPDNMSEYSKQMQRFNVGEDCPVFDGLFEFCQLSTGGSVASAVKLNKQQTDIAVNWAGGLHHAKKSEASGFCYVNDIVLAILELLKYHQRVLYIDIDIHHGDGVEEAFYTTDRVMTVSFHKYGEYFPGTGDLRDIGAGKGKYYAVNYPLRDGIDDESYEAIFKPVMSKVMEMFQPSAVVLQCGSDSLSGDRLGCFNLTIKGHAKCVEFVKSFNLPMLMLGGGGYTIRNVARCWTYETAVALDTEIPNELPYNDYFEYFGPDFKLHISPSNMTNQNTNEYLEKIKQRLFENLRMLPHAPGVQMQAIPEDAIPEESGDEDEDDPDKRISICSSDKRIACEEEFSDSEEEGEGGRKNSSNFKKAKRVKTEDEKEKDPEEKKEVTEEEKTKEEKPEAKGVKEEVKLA
Series [4] has as its system MDA-MB-231. As to the kind of experiment: cells. The format is functional, cell-based. Conditions: Homo sapiens, MDA-MB-231, 72 h.
Series [5] deals with HepG2. The experiment in a line: cells. Type of series: functional, cell-based. Conditions: Homo sapiens, HepG2, 72 h.
The target in series [6] is Histone deacetylase 2 (Homo sapiens, UniProt Q92769).
Chain of Histone deacetylase 2 (Q92769 whole entry, the tested form may be a part): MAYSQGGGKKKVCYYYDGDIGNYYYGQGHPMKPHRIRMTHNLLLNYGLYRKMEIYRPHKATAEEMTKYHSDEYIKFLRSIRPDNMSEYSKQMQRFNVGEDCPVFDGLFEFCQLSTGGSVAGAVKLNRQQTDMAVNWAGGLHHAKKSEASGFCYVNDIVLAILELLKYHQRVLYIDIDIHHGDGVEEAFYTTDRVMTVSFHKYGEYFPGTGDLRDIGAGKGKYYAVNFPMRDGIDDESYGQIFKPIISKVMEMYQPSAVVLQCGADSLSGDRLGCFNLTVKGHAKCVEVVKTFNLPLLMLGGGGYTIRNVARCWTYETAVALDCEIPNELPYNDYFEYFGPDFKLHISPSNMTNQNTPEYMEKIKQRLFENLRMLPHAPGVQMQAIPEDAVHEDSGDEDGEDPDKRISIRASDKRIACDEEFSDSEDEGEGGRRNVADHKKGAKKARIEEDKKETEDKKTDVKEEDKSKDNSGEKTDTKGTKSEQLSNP
Series [7] addresses Histone deacetylase 3/NCoR1 (Homo sapiens, UniProt O15379). The experiment in a line: Inhibition of human recombinant HDAC3/GST tagged NCOR1 (397 to 503 residues) expressed in insect cells using Ac-Leu-Gly-Lys(Ac)-AMC as substrate preincubated for 5 mins followed by substrate addition measured after 30 mins by fluorescence assay.
The target of series [8] is Histone deacetylase 4 (Homo sapiens, UniProt P56524). As to the kind of experiment: Inhibition of GST tagged human recombinant HDAC4 (H86 to 31G) expressed in Baculovirus infected Sf9 insect cells using Ac-Leu-Gly-Lys(Tfa)-AMC as substrate preincubated for 5 mins followed by substrate addition measured after 30 mins by fluorescence assay.
Series [9] addresses T3, Histone deacetylase 8 (Homo sapiens, UniProt Q9BY41).
T3 sequence (Q9BY41 whole entry): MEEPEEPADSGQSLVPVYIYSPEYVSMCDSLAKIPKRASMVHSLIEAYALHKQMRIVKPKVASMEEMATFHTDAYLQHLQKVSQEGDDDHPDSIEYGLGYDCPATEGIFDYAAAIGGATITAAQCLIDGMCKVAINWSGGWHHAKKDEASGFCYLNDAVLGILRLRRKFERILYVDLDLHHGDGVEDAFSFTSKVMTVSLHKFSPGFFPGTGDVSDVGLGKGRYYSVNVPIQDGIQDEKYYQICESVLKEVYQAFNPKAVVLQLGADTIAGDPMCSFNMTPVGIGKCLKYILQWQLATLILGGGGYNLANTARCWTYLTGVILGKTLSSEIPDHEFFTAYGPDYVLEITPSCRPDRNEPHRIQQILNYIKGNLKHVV
As to the kind of experiment: Inhibition of GST tagged full length human recombinant HDAC8 (H90 to 30H) expressed in Baculovirus infected Sf9 insect cells using Ac-Leu-Gly-Lys(Tfa)-AMC as substrate preincubated for 5 mins followed by substrate addition measured after 30 mins by fluorescence assay.

Series [10] relates to HCT-116. As to the kind of experiment: Induction of apoptosis in human HCT116 cells assessed as late apoptotic cells at 5 uM after 72 hrs by Annexin V-FITC/propidium iodide staining-based flow cytometric analysis (reference value: 3.33%). Type of series: functional. Summed up:
as §1
For orientation: In flow cytometry, cells or beads pass a laser one at a time.

Series [11] has as its system HCT-116. As to the kind of experiment: Induction of apoptosis in human HCT116 cells assessed as early apoptotic cells at 5 uM after 72 hrs in presence of autophagy inhibitor wortmannin by Annexin V-FITC/propidium iodide staining-based flow cytometric analysis (reference value: 7.82%). The format is functional.
In series [12] the test system is HCT-116. The experiment in a line: Induction of apoptosis in human HCT116 cells assessed as late apoptotic cells at 5 uM after 72 hrs in presence of autophagy inhibitor wortmannin by Annexin V-FITC/propidium iodide staining-based flow cytometric analysis (reference value: 3.33%). Type of series: functional.
Series [13] concerns HCT-116. As to the kind of experiment: Induction of apoptosis in human HCT116 cells assessed as necrotic cells at 5 uM after 72 hrs in presence of autophagy inhibitor wortmannin by Annexin V-FITC/propidium iodide staining-based flow cytometric analysis (reference value: 1.25%). The format is functional.
For series [14], the system named is HCT-116. The experiment in a line: Induction of autophagy in human HCT116 cells assessed as increase in LC3-2 level at 5 uM after 24 hrs by Western blot analysis. Type of series: functional, cell-based. Summed up: (§2)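 HCT116 cells exposed to 5 μM for 24, 48 and 72 h; DMSO control. Lysed in RIPA on ice, cleared 12000 × g. 30 μg protein per lane on SDS-PAGE, transferred to PVDF, blocked in 5% BSA. Probed overnight at 4 °C for LC3-II and P-62, then secondary antibody 1.5 h. Infrared imaging detection with quantification.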
Background: A western blot detects proteins with antibodies after separation by electrophoresis.

The test system of series [15] is HCT-116. As to the kind of experiment: Induction of autophagy in human HCT116 cells assessed as increase in LC3-2 level at 5 uM after 48 to 72 hrs by Western blot analysis. The format is functional, cell-based. Put shortly:
as §2

The test system of series [16] is HCT-116. The experiment in a line: Induction of autophagy in human HCT116 cells assessed as decrease in P-62 level at 5 uM after 24 to 72 hrs by Western blot analysis. Type of series: functional, cell-based. Summed up:
as §2

Series [17] deals with HCT-116. As to the kind of experiment: Cell cycle arrest in human HCT116 cells assessed as accumulation at G2 phase at 1 uM after 48 hrs by propidium iodide staining based flow cytometry (reference value: 5%). The format is functional.
Series [18] relates to HCT-116. As to the kind of experiment: Cell cycle arrest in human HCT116 cells assessed as accumulation at G2 phase at 5 uM after 48 hrs by propidium iodide staining based flow cytometry (reference value: 5%). The format is functional.
The species named for series [19] is Homo sapiens. The experiment in a line: Inhibition of HDAC in human HCT116 cells assessed as increase in acetylated histone H4 level after 24 hrs by Western blot analysis. The format is cell-based. Summed up: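 HCT116 cells treated at 1 and 5 μM for 24 h; DMSO-volume control. PBS-washed, RIPA-lysed on ice 30 min, centrifuged 12000 × g 15 min at 4 °C. 30 μg protein separated by SDS-PAGE, blotted to PVDF, blocked 5% BSA 2 h. Incubated with acetyl-histone H3 or H4 primary antibody overnight at 4 °C, then secondary antibody; infrared imaging.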

Series [20] relates to HCT-116. As to the kind of experiment: animal or person. Conditions: Mus musculus, HCT-116, ip, read-out: TGI. Type of series: functional, Homo sapiens.
The nature of series [21]: Cmax in Sprague-Dawley rat at 2 mg/kg, ip. Type of series: ADME, organism-based. More on the design: dose 2 mg/kg, route intraperitoneal. Conditions: in vivo. Put shortly: (§3)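 Sprague-Dawley rats given a single ip dose of 2 mg/kg. Plasma concentration–time profile used to derive terminal half-life, Cmax, plasma clearance and Vss.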
Series [22] can be described thus: Plasma clearance in Sprague-Dawley rat at 2 mg/kg, ip. The format is ADME, organism-based. Summed up: as §3
Series [23] addresses T2, Histone deacetylase 1. The experiment in a line: Inhibition of human recombinant HDAC1 (1 to 482 residues) expressed in Baculovirus using Ac-Leu-Gly-Lys(Ac)-AMC as substrate after 3 hrs by fluorescence assay.
Series [24] deals with T1, Nicotinamide phosphoribosyltransferase. To be noted: 10 uM.
Target sequence in this assay (P43490 whole entry, looked up, the tested form may be a part): as the sequence (P43490 whole entry, the tested form may be a part) above

The results in this text go back to ChEMBL document CHEMBL4017517, “Small Molecule Inhibitors Simultaneously Targeting Cancer Metabolism and Epigenetics: Discovery of Novel Nicotinamide Phosphoribosyltransferase (NAMPT) and Histone Deacetylase (HDAC) Dual Inhibitors” (J Med Chem, 2017).

Active and inactive are the calls of the source. The rule behind the calls is not given here.

Chain of Histone deacetylase 3/NCoR1 (O15379 whole entry, the tested form may be a part): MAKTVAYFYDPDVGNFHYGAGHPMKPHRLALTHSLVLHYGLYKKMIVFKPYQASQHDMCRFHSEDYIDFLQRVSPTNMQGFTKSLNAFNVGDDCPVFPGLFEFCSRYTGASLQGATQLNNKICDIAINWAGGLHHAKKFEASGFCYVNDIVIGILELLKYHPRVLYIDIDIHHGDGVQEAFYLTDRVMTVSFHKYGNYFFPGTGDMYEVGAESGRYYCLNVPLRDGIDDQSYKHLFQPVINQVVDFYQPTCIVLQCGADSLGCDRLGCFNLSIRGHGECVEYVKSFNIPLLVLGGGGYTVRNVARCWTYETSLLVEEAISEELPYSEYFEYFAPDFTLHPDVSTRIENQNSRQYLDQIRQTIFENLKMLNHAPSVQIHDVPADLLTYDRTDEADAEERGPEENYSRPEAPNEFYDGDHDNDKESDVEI
Chain of Histone deacetylase 3/NCoR1 (O75376 whole entry, further chain, the tested form may be a part): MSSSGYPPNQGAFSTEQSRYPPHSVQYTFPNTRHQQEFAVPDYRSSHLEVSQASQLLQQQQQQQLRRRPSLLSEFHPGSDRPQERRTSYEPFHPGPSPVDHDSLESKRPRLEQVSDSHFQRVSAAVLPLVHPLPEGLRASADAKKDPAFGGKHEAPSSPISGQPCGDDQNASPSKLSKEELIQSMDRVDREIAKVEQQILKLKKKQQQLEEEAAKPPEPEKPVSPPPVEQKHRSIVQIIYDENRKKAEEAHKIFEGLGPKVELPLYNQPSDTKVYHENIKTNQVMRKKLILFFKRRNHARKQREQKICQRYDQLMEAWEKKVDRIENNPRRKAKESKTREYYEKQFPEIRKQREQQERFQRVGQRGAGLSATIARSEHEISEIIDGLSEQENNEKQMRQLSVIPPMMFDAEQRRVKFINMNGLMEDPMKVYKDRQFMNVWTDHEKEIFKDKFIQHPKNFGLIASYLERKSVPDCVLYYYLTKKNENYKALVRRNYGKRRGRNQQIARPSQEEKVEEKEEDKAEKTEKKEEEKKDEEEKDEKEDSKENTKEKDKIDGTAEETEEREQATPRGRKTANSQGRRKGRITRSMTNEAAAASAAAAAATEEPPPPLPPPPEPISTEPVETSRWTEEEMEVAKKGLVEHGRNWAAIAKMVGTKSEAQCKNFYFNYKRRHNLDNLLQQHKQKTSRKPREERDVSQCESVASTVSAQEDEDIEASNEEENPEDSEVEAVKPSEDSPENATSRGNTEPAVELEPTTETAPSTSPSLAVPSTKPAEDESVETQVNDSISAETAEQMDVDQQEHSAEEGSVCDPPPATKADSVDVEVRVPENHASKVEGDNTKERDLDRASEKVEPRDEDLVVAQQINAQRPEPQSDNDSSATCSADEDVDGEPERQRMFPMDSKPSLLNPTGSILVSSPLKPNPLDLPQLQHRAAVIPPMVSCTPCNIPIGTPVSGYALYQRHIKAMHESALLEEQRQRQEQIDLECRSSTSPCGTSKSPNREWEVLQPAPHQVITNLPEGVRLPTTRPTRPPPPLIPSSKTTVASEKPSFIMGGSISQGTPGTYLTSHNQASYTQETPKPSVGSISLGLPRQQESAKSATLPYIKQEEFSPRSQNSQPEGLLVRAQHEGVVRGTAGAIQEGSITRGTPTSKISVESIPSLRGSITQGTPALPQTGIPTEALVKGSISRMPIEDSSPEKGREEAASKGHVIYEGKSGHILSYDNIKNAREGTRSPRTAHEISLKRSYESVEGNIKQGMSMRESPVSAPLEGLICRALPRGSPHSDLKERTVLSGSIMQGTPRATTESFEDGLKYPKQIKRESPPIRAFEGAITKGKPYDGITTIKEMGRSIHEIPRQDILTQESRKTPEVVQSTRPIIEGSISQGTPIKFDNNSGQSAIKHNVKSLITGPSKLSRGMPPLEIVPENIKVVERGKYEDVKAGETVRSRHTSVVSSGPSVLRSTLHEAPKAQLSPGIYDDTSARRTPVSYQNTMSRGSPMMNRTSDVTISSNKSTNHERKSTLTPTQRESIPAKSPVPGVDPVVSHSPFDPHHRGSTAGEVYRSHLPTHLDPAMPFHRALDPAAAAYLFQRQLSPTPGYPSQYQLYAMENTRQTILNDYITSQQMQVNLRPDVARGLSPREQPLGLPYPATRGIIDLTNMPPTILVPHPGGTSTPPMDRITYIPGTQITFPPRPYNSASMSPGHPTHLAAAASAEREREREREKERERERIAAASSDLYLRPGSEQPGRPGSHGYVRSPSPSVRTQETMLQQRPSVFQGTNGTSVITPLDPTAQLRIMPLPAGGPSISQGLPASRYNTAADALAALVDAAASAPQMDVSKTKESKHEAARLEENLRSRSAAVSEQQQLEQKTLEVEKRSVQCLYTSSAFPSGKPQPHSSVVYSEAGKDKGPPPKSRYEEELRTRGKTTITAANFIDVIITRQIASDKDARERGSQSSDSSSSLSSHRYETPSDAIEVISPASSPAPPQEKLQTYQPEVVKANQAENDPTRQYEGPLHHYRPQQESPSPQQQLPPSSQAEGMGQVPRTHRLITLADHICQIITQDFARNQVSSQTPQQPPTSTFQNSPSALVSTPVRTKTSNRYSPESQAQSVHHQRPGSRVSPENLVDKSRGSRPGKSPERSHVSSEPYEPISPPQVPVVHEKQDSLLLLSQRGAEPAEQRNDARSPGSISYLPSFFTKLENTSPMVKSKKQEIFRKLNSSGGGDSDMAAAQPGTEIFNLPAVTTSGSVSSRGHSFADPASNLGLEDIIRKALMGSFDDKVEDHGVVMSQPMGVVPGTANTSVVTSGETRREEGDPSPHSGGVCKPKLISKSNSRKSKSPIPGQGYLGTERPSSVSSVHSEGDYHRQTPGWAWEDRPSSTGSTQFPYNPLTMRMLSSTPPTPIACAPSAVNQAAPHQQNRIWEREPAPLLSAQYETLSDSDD

Consider `Nc1ccccc1NC(=O)c1ccc(Cn2cc(-c3ccc(C(=O)NCc4cccnc4)cc3)nn2)cc1`, for which the Activity in series [1] is on record as 22.15%; in series [10] it was 21.84%; in series [11], 12.46%; in series [12] it was 15.22%; in [13], 2.19%; in series [17], 19%. In addition, the Activity in [18] was found to be 39%. The IC50 in series [2] came to 0.031 µM; in [3], 0.055 µM; in series [4] it was 10 µM; in series [5] it was 4.5 µM; in series [6] it was 0.075 µM; in [7] it was 1.87 µM. Moreover, the IC50 was greater than 100 µM in series [8], greater than 100 µM in series [9] and 0.024 µM in series [23]. Further, the outcome in series [14] and in series [16] was Active. Moreover, the result in series [15] was inactive. For the same molecule, the inhibition result in series [19] is “Active”. For the same molecule, the inhibition in vivo at 25 mg/kg in series [20] stood at 69%. This molecule gave a Cmax in [21] of 745 ng/mL. This molecule gave a CL/F in series [22] of 103 mL/min/kg. In addition, the ΔTm in series [24] turned out to be 1.58 °C.

One may read the IC50 as the concentration that gives 50% inhibition. A word on the Cmax: it is the highest concentration seen after dosing. The term CL/F denotes clearance divided by bioavailability, as obtained after extravascular dosing. A word on the ΔTm: it is the change in melting temperature against a reference sample.
